Here are results for 49 compounds from ChEMBL document CHEMBL1133124, “N(2)-Aroylanthranilamide inhibitors of human factor Xa” (J Med Chem, 2000).

Structures are written as SMILES.

The experiment deals with Coagulation factor X (Homo sapiens) (UniProt P00742). Description: Binding affinity for coagulation factor X as apparent association constant (Kass) derived from protease inhibition kinetics. Summed up: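 Human fXa, 3.2 nM final, in tris/NaCl buffer pH 7.4 with HSA; inhibitor added in MeOH, then chromogenic substrate (0.3 mM stock in water) to start hydrolysis; rates read at 405 nm. Four to eight inhibitor concentrations, n = 3 each.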
Sequence of Coagulation factor X (Homo sapiens) (P00742 41-179 limits assumed): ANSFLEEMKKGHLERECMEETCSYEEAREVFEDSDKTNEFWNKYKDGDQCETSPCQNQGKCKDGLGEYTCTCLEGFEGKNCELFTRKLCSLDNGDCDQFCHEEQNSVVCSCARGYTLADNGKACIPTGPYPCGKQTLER
Sequence of Coagulation factor X (Homo sapiens) (P00742 235-488 limits assumed): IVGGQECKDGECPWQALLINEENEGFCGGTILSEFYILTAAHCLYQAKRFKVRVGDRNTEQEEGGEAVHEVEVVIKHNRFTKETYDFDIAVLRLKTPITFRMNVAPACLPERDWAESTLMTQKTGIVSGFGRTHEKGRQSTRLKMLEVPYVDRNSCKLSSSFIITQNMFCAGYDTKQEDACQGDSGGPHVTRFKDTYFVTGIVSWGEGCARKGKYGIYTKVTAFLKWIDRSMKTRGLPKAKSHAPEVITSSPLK
Take `COc1ccc(NC(=O)c2ccc(NC(C)=O)cc2NC(=O)c2ccc(C(C)(C)C)cc2)cc1`: the K ass was 2.2e+06 l M-1.

As for `COc1ccc(NC(=O)c2ccccc2NC(=O)c2cccc(C)c2)cc1`, the K ass is 30000 l M-1.

Take `CC(C)(C)c1ccc(C(=O)Nc2ccccc2C(=O)Nc2ccc(Cl)cc2)cc1`: the K ass is 490000 l M-1.

Turning to `COc1ccc(NC(=O)c2ccc(NC(=O)CCC(=O)O)cc2NC(=O)c2ccc(C(C)(C)C)cc2)cc1`, the K ass is 9.6e+06 l M-1.

Consider `COc1ccc(NC(=O)c2cc(NC(=O)CCC(=O)O)ccc2NC(=O)c2ccc(C(C)(C)C)cc2)cc1`, for which the K ass is 150000 l M-1.

Turning to `COc1ccc(NC(=O)c2ccc(N)cc2NC(=O)c2ccc(N(C)C)cc2)cc1`, the K ass is 2.27e+07 l M-1.

On to `COc1ccc(NC(=O)c2cc(NS(C)(=O)=O)ccc2NC(=O)c2ccc(N(C)C)cc2)cc1`, for which the K ass was 5.79e+07 l M-1.

In the case of `COc1ccc(NC(=O)c2ccccc2NC(=O)c2ccc(C(C)(C)C)cc2)cc1`, the K ass is 4.7e+06 l M-1.

Regarding `CC(C)(C)c1ccc(C(=O)Nc2ccccc2C(=O)Nc2ccc(OC(F)(F)F)cc2)cc1`, the K ass is < 1000 l M-1.

`Cc1ccc(NC(=O)c2ccccc2NC(=O)c2ccc(C(C)(C)C)cc2)cc1`: the K ass is 3.4e+06 l M-1.

Take `COc1ccc(NC(=O)c2cc(NS(C)(=O)=O)ccc2NC(=O)c2ccc(C(C)(C)C)cc2)cc1`: the K ass was 1.35e+07 l M-1.

For the compound `COc1ccc(NC(=O)c2ccccc2NC(=O)c2cccc(N(C)C)c2)cc1`, the K ass was 90000 l M-1.

Take `COc1ccc(NC(=O)c2cc(NC(=O)CCC(=O)O)ccc2NC(=O)c2ccc(N(C)C)cc2)cc1`: the K ass is 400000 l M-1.

Turning to `COc1ccc(NC(=O)c2ccc(NS(C)(=O)=O)cc2NC(=O)c2ccc(N(C)C)cc2)cc1`, the K ass was 8e+06 l M-1.

For the compound `COc1ccc(NC(=O)c2ccccc2NC(=O)c2ccc(OC)cc2)cc1`, the K ass was 1.2e+06 l M-1.

As to `COc1ccc(NC(=O)c2ccccc2C(=O)Nc2ccc(OC)cc2)cc1`, the K ass is 70000 l M-1.

As to `CCc1ccc(NC(=O)c2ccccc2NC(=O)c2ccc(C(C)(C)C)cc2)cc1`, the K ass is 1000 l M-1.

Regarding `COc1ccc(NC(=O)c2cc(N)ccc2NC(=O)c2ccc(C(C)(C)C)cc2)cc1`, the K ass is 2.5e+06 l M-1.

Regarding `COc1ccc(NC(=O)c2ccccc2NC(=O)c2ccc(Cl)c(Cl)c2)cc1`, the K ass is 10000 l M-1.

Consider `COc1ccc(NC(=O)c2ccccc2NC(=O)c2ccc(C(C)O)cc2)cc1` (centres undefined), for which the K ass was 400000 l M-1.

In the case of `COc1ccc(NC(=O)c2ccccc2NC(=O)c2cccc(Cl)c2)cc1`, the K ass is 30000 l M-1.

As to `COc1ccc(NC(=O)c2ccccc2NC(=O)c2ccc(C(C)C)cc2)cc1`, the K ass is 7e+06 l M-1.

As for `COc1ccc(NC(=O)c2ccc(N)cc2NC(=O)c2ccc(C(C)(C)C)cc2)cc1`, the K ass is 6.3e+06 l M-1.

With `COc1ccc(NC(=O)c2ccccc2NC(=O)c2ccc(C(F)(F)F)cc2)cc1`, the K ass was 90000 l M-1.

Regarding `COc1ccc(NC(=O)c2ccccc2NC(=O)c2ccc(C(C)(C)O)cc2)cc1`, the K ass is 480000 l M-1.

Turning to `COc1ccc(NC(=O)c2cc(NS(=O)(=O)c3ccccc3)ccc2NC(=O)c2ccc(C(C)(C)C)cc2)cc1`, the K ass is 4.9e+06 l M-1.

As to `COc1ccc(NC(=O)c2ccc(NC(=O)CCC(=O)O)cc2NC(=O)c2ccc(N(C)C)cc2)cc1`, the K ass was 9.6e+06 l M-1.

For `COc1ccc(NC(=O)c2ccc(NS(=O)(=O)c3ccccc3)cc2NC(=O)c2ccc(C(C)(C)C)cc2)cc1`, the K ass is 620000 l M-1.

As for `COc1ccc(NC(=O)c2ccccc2NC(=O)c2ccc(C(N)=O)cc2)cc1`, the K ass was 1.12e+06 l M-1.

Regarding `COc1ccc(NC(=O)c2cc(N)ccc2NC(=O)c2ccc(N(C)C)cc2)cc1`, the K ass was 7e+06 l M-1.

For the compound `COc1ccc(C(=O)Nc2ccccc2C(=O)Nc2ccc(C(C)(C)C)cc2)cc1`, the K ass is 30000 l M-1.

On to `CC(C)(C)c1ccc(C(=O)Nc2ccccc2C(=O)Nc2ccc(C(F)(F)F)cc2)cc1`, for which the K ass was 1000 l M-1.

Take `COc1ccc(NC(=O)c2cc([N+](=O)[O-])ccc2NC(=O)c2ccc(C(C)(C)C)cc2)cc1`: the K ass is 2.1e+06 l M-1.

In the case of `COc1ccc(/C=C/c2ccccc2NC(=O)c2ccc(OC)cc2)cc1`, the K ass is 30000 l M-1.

As to `CC(C)(C)c1ccc(C(=O)Nc2ccccc2C(=O)Nc2ccc(F)cc2)cc1`, the K ass was 110000 l M-1.

Take `COc1ccc(C(=O)Nc2ccccc2NC(=O)c2ccc(N(C)C)cc2)cc1`: the K ass was 1.87e+07 l M-1.

With `COc1ccc(NC(=O)c2ccccc2NC(=O)c2ccc(N(C)C)cc2)cc1`, the K ass is 2.01e+07 l M-1.

`COc1ccc(NC(=O)c2ccccc2NC(=O)c2ccc(Cl)cc2)cc1`: the K ass was 270000 l M-1.

Regarding `COc1ccc(NC(=O)c2ccccc2NC(=O)c2ccc(C(C)=O)cc2)cc1`, the K ass is 450000 l M-1.

On to `COc1ccc(NC(=O)c2ccc([N+](=O)[O-])cc2NC(=O)c2ccc(C(C)(C)C)cc2)cc1`, for which the K ass is 80000 l M-1.

`COc1ccc(NC(=O)c2ccccc2NC(=O)c2ccc(C)cc2)cc1`: the K ass was 1.8e+06 l M-1.

In the case of `COc1ccc(NC(=O)c2cc(NC(C)=O)ccc2NC(=O)c2ccc(C(C)(C)C)cc2)cc1`, the K ass was 40000 l M-1.

For the compound `COc1ccc(NC(=O)c2ccc(NS(C)(=O)=O)cc2NC(=O)c2ccc(C(C)(C)C)cc2)cc1`, the K ass is 3.9e+06 l M-1.

In the case of `COc1ccc(CCc2ccccc2NC(=O)c2ccc(OC)cc2)cc1`, the K ass is < 1000 l M-1.

On to `CCOc1ccc(C(=O)Nc2ccccc2C(=O)Nc2ccc(OC)cc2)cc1`, for which the K ass was 1e+06 l M-1.

As for `CC(C)(C)c1ccc(C(=O)Nc2ccccc2C(=O)Nc2ccc(Br)cc2)cc1`, the K ass is 220000 l M-1.

As to `CC(C)(C)c1ccc(C(=O)Nc2ccccc2C(=O)Nc2ccccc2)cc1`, the K ass is 460000 l M-1.

Consider `COc1ccc(C(=O)Nc2ccccc2NC(=O)c2ccc(OC)cc2)cc1`, for which the K ass is 1.3e+06 l M-1.

On to `COc1ccc(OCc2ccccc2NC(=O)c2ccc(OC)cc2)cc1`, for which the K ass is 30000 l M-1.
